Laboratory results as given in paper PMC6366617 (Science (New York, N.Y.), 2019).

B3: sushi 1 domain of GABABR1a (Fc-tag enzymatically removed) (domain or fragment)
chain: TSEGCQIIHPPWEGGIRYRGLTRDQVKAINFLPVDYEIEYVCRGEREVVGPKVRKCLANGSWTDMDTPSRCVR

Tests used:
[1] = tested on: Schaffer collateral synapses, acute hippocampal slices; parameters: species or system mouse; conditions: for paired-pulse ratio (PPR): 1 μM protein, first 2 stimuli at 20, 50 and 100 Hz
Summary of the method: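 Acute mouse hippocampal slices were pre-incubated 90 min with or without 1 μM test protein (Fc tag removed), with or without 10 μM CGP54626. fEPSPs were recorded in CA1 stratum radiatum on Schaffer collateral stimulation. Input/output: 0.1 Hz, 30–150 μA. Bursts at 20, 50 and 100 Hz were normalized to the first response peak. PPR used the first two pulses. n is slices. Means ± SEM.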

[2] = tested on: cultured hippocampal mouse neurons (presynaptic strength); test: FM1-43 presynaptic vesicle recycling in cultured hippocampal neurons; type: cell-based
Summary of the method: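 Cultured mouse hippocampal neurons were loaded and unloaded with FM1–43 by a combined stimulation paradigm, before and after test protein (Fc tag enzymatically removed; dose series, 1 μM top). Presynaptic strength S = ΔF at individual boutons × density of FM+ boutons per image area. Antagonist arms were run with or without GABABR antagonist, normalized to control. N is independent experiments. Means ± SEM, one-way ANOVA with Tukey post hoc.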

[3] = tested on: cultured mouse hippocampal neurons (mEPSCs); test: mEPSC recording in cultured hippocampal neurons; type: cell-based; conditions: for reduction of mEPSC frequency: P < 0.001, 12-17 DIV; for effect on mEPSC frequency: acute application, Fc-tag enzymatically removed (ExD-AcD, sAPPαΔExD; n=17-20, N=3)
[4] = tested on: cultured mouse hippocampal neurons (mIPSCs); test: mIPSC recording in cultured hippocampal neurons; type: cell-based; conditions: for reduction of mIPSC frequency: acute, P < 0.001
Summary of the method: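 Mouse hippocampal neurons in culture (12–17 DIV) were recorded for miniature currents, and mIPSCs were separated from mEPSCs by their decay kinetics. Frequency was compared between baseline and acute application of 250 nM test protein, or of 30 μM baclofen as GABABR agonist reference. n is cells.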

[5] = tested on: neurons lacking APP; App/Aplp1 dKO cultures (mIPSCs); test: mIPSC recording in neurons lacking APP / App/Aplp1 dKO cultures; type: cell-based, mouse
[6] = tested on: neurons lacking APP; App/Aplp1 dKO cultures (mEPSCs); test: mEPSC recording in neurons lacking APP / App/Aplp1 dKO cultures; type: cell-based, mouse
[7] = target: sushi 1 domain of GABABR1a (Homo sapiens, UniProt Q9UBS5); test: Isothermal titration calorimetry; type: binding; conditions: ITC
Summary of the method: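 Isothermal titration calorimetry was run between purified test protein and purified GABABR1a sushi 1 domain. Fc tags were enzymatically removed from both. The dissociation constant (KD) was derived from the titration.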

GABABR2 = test: Cell-surface binding assay, GABABR2-expressing HEK293T cells; conditions: immunostaining, confocal, pDisplay vector, n=24
GABABR1b = test: Cell-surface binding assay, GABABR1b-expressing HEK293T cells; conditions: immunostaining, confocal, pDisplay vector, n=24
Summary of the method: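 Fc-tagged test protein, affinity-purified from transfected HEK293T supernatants, was applied to HEK293T cells displaying the receptor ectodomain at the surface (pDisplay). Fc alone served as control. Bound protein was detected by immunostaining, imaged by confocal microscopy and quantified per cell. n is total cells from 3–4 independent experiments. Means ± SEM, two-way ANOVA with Bonferroni post hoc.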

[8] = tested on: synaptic transmission and plasticity; conditions: ref [16]–[19]; cited from earlier work
App KO mice = conditions: cited from earlier work
GABABR1a sushi 1 = test: Biolayer interferometry, sAPPα binding to immobilized sushi peptides; conditions: sAPPα Fc-tag enzymatically removed; immobilized Fc-tagged sushi peptides
[9] = target: B3; test: ITC
[10] = target: sAPPα (Fc-tag enzymatically removed) (UniProt P05067-4 18-612); test: ITC
[11] = tested on: sAPPα-Fc binding to GABABR1a-expressing HEK293T cells; test: Competition of sAPPα-Fc binding to GABABR1a-expressing HEK293T cells; conditions: increasing concentrations of untagged sushi 1 peptide, excess; n=24-31
[12] = 30 μM baclofen, App/Aplp1 dKO vs WT cultures
[13] = 1 μM sAPPα, 90 min pre-incubation, 0.1 Hz, 30-150 μA

C[C@H](NC[C@H](O)CP(=O)(O)CC1CCCCC1)c1ccc(Cl)c(Cl)c1 [CGP54626, reference compound]
effect of CGP54626 on sAPPα-mediated decrease in i/o slope ([1]; CGP54626 10 μM, preincubation of slices): abolished the sAPPα-mediated decrease in the slope of the i/o curve
effect of CGP54626 on sAPPα-induced decrease of presynaptic strength ([2]; CGP54626 10μM, N=8): occluded

C[C@H](NC[C@H](O)CP(=O)(O)Cc1ccccc1)c1ccc(Cl)c(Cl)c1 [CGP55845, reference compound]
effect of CGP55845 pretreatment on APP 17mer reduction of mEPSC frequency ([3]; CGP55845 5μM, 17mer 250 nM, n=16, N=3 (without CGP n=14, N=3)): blocks this effect
effect of CGP55845 pretreatment on sAPPα effect on mIPSC frequency ([4]; CGP55845 5 μM, pretreatment): blocked by pretreatment

NCC(CC(=O)O)c1ccc(Cl)cc1 (stereo not drawn) [baclofen, reference compound]
reduction of mEPSC frequency ([3]; 30 μM baclofen, acute, n=14 cells): 63 ± 5%
reduction of mIPSC frequency ([4]; 30 μM baclofen, n=14 cells): 62 ± 5%
effect on mIPSC frequency in App/Aplp1 dKO cultures [5, 12]: similarly reduced mEPSC and mIPSC frequency
effect on mEPSC frequency in App/Aplp1 dKO cultures [6, 12]: similarly reduced mEPSC and mIPSC frequency

residues 211–220: peptide of APP695 residues 211–220 (GGADTDYADG)
binding affinity to sushi 1 (in words) ([7]; for ExD-AcD Fc-tag enzymatically removed): failed to bind sushi 1

sAPPα-Fc: recombinant sAPPα with C-terminal Fc-tag from transfected HEK293T supernatants
binding to GABABR2-expressing cells (GABABR2): not to GABABR1b-, or GABABR2-, expressing cells
binding to GABABR1b-expressing cells (GABABR1b): not to GABABR1b-

sAPPα: soluble APP ectodomain released by α-secretase; purified recombinant protein
effect on LTP [8]: an enhancement of LTP
effect on synaptic activity [8]: a reduction in synaptic activity
paired-pulse ratio (PPR) [1]: increased PPR for each frequency
decrease of slope of the input/output (i/o) curve [1, 13]: 23%
fEPSP amplitude [1, 13]: reduced fEPSP amplitude
effect on mEPSC frequency at 25 nM ([3]; 25nM sAPPα): already apparent at 25nM
effect on mEPSC amplitude ([3]; 250 nM sAPPα (Fc-tag removed), acute): without affecting mEPSC amplitude
reduction of mEPSC frequency ([3]; 250 nM sAPPα (Fc-tag removed), acute, n=13 cells): 39 ± 5%
reduction of total presynaptic strength (S = ΔF × D) ([2]; 1 μM sAPPα, FM1-43 loading/unloading, n=8 experiments, P < 0.001): 57 ± 7%
total presynaptic strength (S = ΔF × D), dose dependence ([2]; FM1-43 loading/unloading, sAPPα Fc-tag enzymatically removed, N=5-8): decreased the total presynaptic strength
reduction of mIPSC frequency ([4]; 250 nM sAPPα, n=13 cells): 44 ± 5%
reduction in mIPSC amplitude ([4]; sAPPα, acute (250 nM)): 14%
effect on mIPSC frequency in neurons lacking APP ([5]; sAPPα, neurons lacking APP): still reduced mEPSC and mIPSC frequency
rescue of spine density defects (App KO mice; ref [20]): sufficient to rescue synaptic defects in App KO mice, including defects in spine density
rescue of LTP defects (App KO mice; ref [21], [22]): sufficient to rescue synaptic defects in App KO mice
rescue of spatial learning defects (App KO mice; ref [21]): sufficient to rescue synaptic defects in App KO mice
binding of sAPPα to sushi 1 (biolayer interferometry) (GABABR1a sushi 1): sushi 1 peptide was sufficient for binding sAPPα
Kd ([7]; read-out: dissociation constant (KD) for sAPPα-sushi 1, purified proteins, Fc-tag enzymatically removed from both): 431 nM
effect on mEPSC frequency in neurons lacking APP ([6]; sAPPα, neurons lacking APP): still reduced mEPSC and mIPSC frequency

sAPPαΔExD: sAPPα with deletion of the ExD
paired-pulse ratio (PPR) [1]: abolished the sAPPα-mediated effect
effect on the i/o curve with ExD deletion ([1]; sAPPαΔExD 1 μM): abolished the sAPPα-mediated effect on the i/o curve
effect on mEPSC frequency [3]: had no effect
decrease of total presynaptic strength with ExD deletion ([2]; sAPPαΔExD 1 μM, FM1-43): not observed
effect on mIPSC frequency ([4]; acute application): not sAPPαΔExD, reduced mIPSC frequency

sAPPβ: soluble APP ectodomain released by β-secretase
effect on mEPSC frequency [3]: similarly reduced mEPSC frequency

B1: APP 17mer peptide (APP695 204-220AA) (peptide, UniProt P05067-4 204-220, looked up)
peptide: DDSDVWWGGADTDYADG
Kd [9]: 810 nM

B2: APP 9mer peptide (APP695 residues 204-212) (peptide, UniProt P05067-4 204-212, looked up)
peptide: DDSDVWWGG
Kd [9]: 2300 nM

B3
Kd [10]: 431 nM

B4: sAPLP1: soluble APP-like protein 1, lacks a conserved ExD (protein)
chain: SLAGGSPGAAEAPGSAQVAGLCGRLTLHRDLRTGRWEPDPQRSRRCLRDPQRVLEYCRQMYPELQIARVEQATQAIPMERWCGGSRSGSCAHPHHQVVPFRCLPGEFVSEALLVPEGCRFLHQERMDQCESSTRRHQEAQEACSSQGLILHGSGMLLPCGSDRFRGVEYVCCPPPGTPDPSGTAVGDPSTRSWPPGSRVEGAEDEEEEESFPQPVDDYFVEPPQAEEEEETVPPPSSHTLAVVGKVTPTPRPTDGVDIYFGMPGEISEHEGFLRAKMDLEERRMRQINEVMREWAMADNQSKNLPKADRQALNEHFQSILQTLEEQVSGERQRLVETHATRVIALINDQRRAALEGFLAALQADPPQAERVLLALRRYLRAEQKEQRHTLRHYQHVAAVDPEKAQQMRFQVHTHLQVIEERVNQSLGLLDQNPHLAQELRPQIQELLHSEHLGPSELEAPAPGGSSEDKGGLQPPDSKDDTPMTLPKGSTEQDAASPEKEKMNPLEQYERKVNASVPRGFPFHSSEIQRDELAPAGTGVSRE
modifications: left off: Fc, end not stated, kept
effect on mEPSC frequency [3]: did not reduce mEPSC frequency
reduction in mIPSC frequency by sAPLP1 ([4]; sAPLP1, acute, n=17 cells, P < 0.05): 17 ± 9%

B5: sushi 1 peptide: sushi 1 domain of GABABR1a, recombinant (protein)
chain: TSEGCQIIHPPWEGGIRYRGLTRDQVKAINFLPVDYEIEYVCRGEREVVGPKVRKCLANGSWTDMDTPSRCVR
modifications: left off: Fc, end not stated, kept
blocking of sAPPα-Fc binding to GABABR1a-expressing cells [11]: blocked binding of sAPPα-Fc to GABABR1a-expressing cells
